Measurements: ChEMBL document CHEMBL3272036, “Reactions of 2-acyloxyisobutyryl halides with nucleosides. Synthesis and biological evaluation of some 3"-acyl and 3',5'-diacyl derivatives of 1-beta-D-arabinofuranosylcytosine” (J Med Chem, 1976)
pEC50: −log10 of the molar value. Values after ≈ are worked out from the molar mass of the structure shown. Active and inactive are the calls of the source. The calls are words filed in the database; no cut-off is given here.

Tests used:
L1210 [1] = assay: Antitumor activity against mouse L1210 cells allografted in BDF1 mouse assessed as increase in life span at 200 mg/kg, ip administered as single dose relative to vehicle-treated control; type: functional; details: route intraperitoneal
In short: (§1)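 Single intraperitoneal injection given 24 h after the leukemic cells were introduced, at 100, 200, 500 or 1000 mg/kg. Read-out is % increase in life span (ILS), with the count of 30-day survivors per group recorded (group sizes 7–8 mice).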

L1210 [2] = assay: Antitumor activity against mouse L1210 cells allografted in BDF1 mouse assessed as survival at 100 mg/kg, ip administered as single dose measured on day 30 relative to vehicle-treated control; type: functional, organism-based; parameters: dose 100 mg/kg
In short: (§2)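 Leukemic L1210 cells were introduced into mice. Each compound was then given as a single intraperitoneal injection 24 h later. Activity is expressed as % increase in life span (ILS), with the count of 30-day survivors per group. Doses tested were 100, 200, 500 and 1000 mg/kg.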

Herpesviridae sp. = assay: Antiviral activity against Herpes Simplex virus HF infected in African green monkey BGM cells assessed as plaque reduction measured on day 5 by disk diffusion assay; type: functional; details: 120 h, read-out: ED50 (the source's name)
Vaccinia virus = assay: Antiviral activity against Vaccinia virus IHD infected in African green monkey BGM cells assessed as plaque reduction measured on day 5 by disk diffusion assay; type: functional; details: Orthopoxvirus vaccinia, 120 h, read-out: ED50 (the source's name)
L1210 [3] = assay: Antitumor activity against mouse L1210 cells allografted in BDF1 mouse assessed as survival at 200 mg/kg, ip administered as single dose measured on day 30 relative to vehicle-treated control; type: functional, organism-based; parameters: dose 200 mg/kg; in short: as §2
L1210 [4] = assay: Antitumor activity against mouse L1210 cells allografted in BDF1 mouse assessed as increase in life span at 100 mg/kg, ip administered as single dose relative to vehicle-treated control; type: functional; details: route intraperitoneal; in short: as §1
L1210 [5] = assay: Antitumor activity against mouse L1210 cells allografted in BDF1 mouse assessed as increase in life span at 1000 mg/kg, ip administered as single dose relative to vehicle-treated control; type: functional; details: route intraperitoneal; in short: as §1
HeLa = assay: Cytotoxicity against human HeLa cells after 48 hrs by Coulter counter analysis; type: functional; details: read-out: ED50 (the source's name)
L1210 [6] = assay: Antitumor activity against mouse L1210 cells allografted in BDF1 mouse assessed as survival at 500 mg/kg, ip administered as single dose measured on day 30 relative to vehicle-treated control; type: functional, organism-based; parameters: dose 500 mg/kg; in short: as §2
L1210 [7] = assay: Antitumor activity against mouse L1210 cells allografted in BDF1 mouse assessed as increase in life span at 500 mg/kg, ip administered as single dose relative to vehicle-treated control; type: functional; details: route intraperitoneal; in short: as §1
L1210 [8] = assay: Antitumor activity against mouse L1210 cells allografted in BDF1 mouse assessed as survival at 1000 mg/kg, ip administered as single dose measured on day 30 relative to vehicle-treated control; type: functional, organism-based; parameters: dose 1000 mg/kg; in short: as §2

| Compound | ILS at 200 mg/kg (L1210 [1]) [%] | Activity (L1210 [2]) | pEC50 (Herpesviridae sp.) | pEC50 (Vaccinia virus) | Activity (L1210 [3]) | ILS at 100 mg/kg (L1210 [4]) [%] | ILS at 1000 mg/kg (L1210 [5]) [%] | EC50 (HeLa) [µg/mL] | Activity (L1210 [6]) | ILS at 500 mg/kg (L1210 [7]) [%] | Activity (L1210 [8]) |
| --- | --- | --- | --- | --- | --- | --- | --- | --- | --- | --- | --- |
| CCCCCCCCCCCCCCCCCCCC(=O)OC[C@H]1O[C@@H](n2ccc(N)nc2=O)[C@@H](O)[C@@H]1OC(=O)CCCCCCCCCCCCCCCCCCC | 39 | inactive | < 4.52 | < 4.52 | inactive | 87 | > 205 | > 10 |  |  |  |
| CCCCCCCC/C=C\CCCCCCCCCCCC(=O)OC[C@H]1O[C@@H](n2ccc(N)nc2=O)[C@@H](O)[C@@H]1OC(=O)CCCCCCCCCCC/C=C\CCCCCCCC | 86 | inactive | < 4.52 | < 4.52 | inactive | 58 |  | > 10 |  |  |  |
| CC(=O)O[C@H]1[C@H](O)[C@H](n2ccc(N)nc2=O)O[C@@H]1CO | 19 | inactive | 5.84 | 6.24 | inactive | 14 |  | 0.14 (≈ 0.491 µM) | inactive | 20 |  |
| CCCCCCCCC(=O)OC[C@H]1O[C@@H](n2ccc(N)nc2=O)[C@@H](O)[C@@H]1OC(=O)CCCCCCCC.Cl | 71 |  | 6.28 | 6.72 | inactive |  |  | 0.08 |  |  |  |
| CCCCCCCCCCC(=O)OC[C@H]1O[C@@H](n2ccc(N)nc2=O)[C@@H](O)[C@@H]1OC(=O)CCCCCCCCCC | > 300 |  | 6.11 | 6.52 | inactive | > 280 |  | 0.4 (≈ 0.69 µM) | Active | 117 |  |
| CCCCCCCCCC(=O)OC[C@H]1O[C@@H](n2ccc(N)nc2=O)[C@@H](O)[C@@H]1OC(=O)CCCCCCCCC | > 214 |  | 6.11 | 6.46 |  |  | -4 | 0.11 (≈ 0.199 µM) |  | > 205 | inactive |
| C=CCCCCCCCC(=O)OC[C@H]1O[C@@H](n2ccc(N)nc2=O)[C@@H](O)[C@@H]1OC(=O)CCCCCCCC=C.Cl |  |  |  |  |  |  |  | 0.1 |  |  |  |
| CCCCCCC/C=C\C(=O)O[C@H]1[C@H](O)[C@H](n2ccc(N)nc2=O)O[C@@H]1CO.Cl | 22 |  | 6.64 | 6.96 | inactive |  |  | 0.06 |  |  |  |
| CCCCCC(=O)OC[C@H]1O[C@@H](n2ccc(N)nc2=O)[C@@H](O)[C@@H]1OC(=O)CCCCC | 11 | inactive | 6.05 | 6.66 | inactive | 4 |  | 0.07 (≈ 0.159 µM) |  |  |  |
| Cl.Nc1ccn([C@@H]2O[C@H](CO)[C@@H](OC(=O)Cc3ccccc3)[C@@H]2O)c(=O)n1 | 8 |  | 5.82 | 6.34 | inactive |  |  | 0.11 |  |  |  |
| CCCCCCCCCCCCCC(=O)OC[C@H]1O[C@@H](n2ccc(N)nc2=O)[C@@H](O)[C@@H]1OC(=O)CCCCCCCCCCCCC | > 240 |  | 5.00 | 5.24 | Active | > 255 | -12 | 1.4 (≈ 2.11 µM) |  | > 105 | inactive |
| CC(=O)OC[C@H]1O[C@@H](n2ccc(N)nc2=O)[C@@H](O)[C@@H]1OC(C)=O.Cl | 10 |  | 4.80 | 5.49 | inactive |  |  | 0.06 |  |  |  |
| Cl.Nc1ccn([C@@H]2O[C@H](COC(=O)Cc3ccccc3)[C@@H](OC(=O)Cc3ccccc3)[C@@H]2O)c(=O)n1 | 29 |  | 5.89 | 5.64 | inactive |  |  | 0.13 |  |  |  |
| C=CCCCCCCCCC(=O)O[C@H]1[C@H](O)[C@H](n2ccc(N)nc2=O)O[C@@H]1CO | 49 |  | 6.36 | 6.96 | inactive |  | > 52 | 0.05 (≈ 0.122 µM) |  | > 191 |  |
| CCCCCCCC/C=C\CCCCCCCC(=O)O[C@H]1[C@H](O)[C@H](n2ccc(N)nc2=O)O[C@@H]1CO | 67 |  | 6.03 | 6.14 | inactive |  |  | 0.06 (≈ 0.118 µM) |  |  |  |
| CCCCCCCCCCCCCCCC(=O)OC[C@H]1O[C@@H](n2ccc(N)nc2=O)[C@@H](O)[C@@H]1OC(=O)CCCCCCCCCCCCCCC | > 255 |  | < 4.52 | 4.52 |  |  | > 237 | > 10 |  |  |  |
| CCCC(=O)OC[C@H]1O[C@@H](n2ccc(N)nc2=O)[C@@H](O)[C@@H]1OC(=O)CCC | 8 | inactive | 5.28 | 5.94 | inactive | 14 |  | 0.11 (≈ 0.287 µM) |  |  |  |
| CCCCCCCCCCCCCCCCCCCCCC(=O)OC[C@H]1O[C@@H](n2ccc(N)nc2=O)[C@@H](O)[C@@H]1OC(=O)CCCCCCCCCCCCCCCCCCCCC | 27 | inactive | < 4.52 | < 4.52 | inactive | 10 | 113 | > 10 |  |  | inactive |
| CCCCCCCCCCCCCCCCCCCC(=O)O[C@H]1[C@H](O)[C@H](n2ccc(N)nc2=O)O[C@@H]1CO | 164 | inactive | < 4.52 | < 4.52 | inactive | 91 | > 295 | 0.1 (≈ 0.186 µM) |  | > 274 | Active |
| CCCCCCCCCCCCCCCCCC(=O)OC[C@H]1O[C@@H](n2ccc(N)nc2=O)[C@@H](O)[C@@H]1OC(=O)CCCCCCCCCCCCCCCCC | 124 |  | < 4.52 | < 4.52 | inactive |  | > 328 | 10 (≈ 12.9 µM) |  |  |  |
| CCCCCCCCCCCCCCCCCC(=O)O[C@H]1[C@H](O)[C@H](n2ccc(N)nc2=O)O[C@@H]1CO | > 228 | Active | 6.15 | 6.42 |  | > 219 | -23 | 0.13 (≈ 0.255 µM) |  |  | inactive |
| CCCCCCCCCCCCCC(=O)O[C@H]1[C@H](O)[C@H](n2ccc(N)nc2=O)O[C@@H]1CO | > 284 |  | 6.19 | 6.74 | Active | > 266 | -23 | 0.08 (≈ 0.176 µM) | inactive | -21 | inactive |
| CCCCCCCCCCCC(=O)OC[C@H]1O[C@@H](n2ccc(N)nc2=O)[C@@H](O)[C@@H]1OC(=O)CCCCCCCCCCC | > 285 |  | 5.14 | 5.69 | Active |  | > 260 | 0.5 (≈ 0.823 µM) |  |  |  |
| CCCC(=O)O[C@H]1[C@H](O)[C@H](n2ccc(N)nc2=O)O[C@@H]1CO | 13 |  | 5.55 | 5.92 | inactive |  |  | 0.11 (≈ 0.351 µM) | inactive | 22 |  |
| CCCCCCCC(=O)OC[C@H]1O[C@@H](n2ccc(N)nc2=O)[C@@H](O)[C@@H]1OC(=O)CCCCCCC.Cl | 20 | inactive | 5.59 | 6.66 | inactive | -28 | 46 | 0.13 |  |  | inactive |
| CCCCCCCCCCC(=O)O[C@H]1[C@H](O)[C@H](n2ccc(N)nc2=O)O[C@@H]1CO | > 125 |  | 6.92 | 7.00 |  | > 127 |  | 0.04 (≈ 0.0972 µM) |  | > 99 |  |
| CCCCCCCCC(=O)O[C@H]1[C@H](O)[C@H](n2ccc(N)nc2=O)O[C@@H]1CO | 59 |  | 6.52 | 7.00 | inactive |  | > 142 | 0.05 (≈ 0.13 µM) |  | > 189 |  |
| CCCCCCCC/C=C/CCCCCCCC(=O)O[C@H]1[C@H](O)[C@H](n2ccc(N)nc2=O)O[C@@H]1CO | > 258 |  | 5.82 | 6.03 |  | > 246 |  | 0.05 (≈ 0.0985 µM) |  |  |  |
